{"source": "ChEMBL document CHEMBL4312029", "about": "“Structure-activity relationship studies and in vitro and in vivo anticancer activity of novel 3-aroyl-1,4-diarylpyrroles against solid tumors and hematological malignancies” (Eur J Med Chem, 2020)", "key": {"KU812 cell line": {"system": "KU812 cell line", "experiment": "Cytotoxicity against human KU812 cells expressing IM- sensitive wild type Bcr/Abl assessed as reduction in cell viability incubated for 48 hrs by MTT assay", "format": "functional, cell-based", "conditions": "KU812, 48 h"}, "U-87 MG": {"system": "U-87 MG", "experiment": "Cytotoxicity against human U87MG cells assessed as reduction in cell viability incubated for 48 hrs by MTS assay", "format": "functional, cell-based, U-87MG ATCC", "method_in_brief": "(§1)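 Increasing concentrations applied to glioblastoma and neuroblastoma lines to give dose-response viability curves; cytotoxic IC50 from triplicate experiments. Incubation 48 h, except U343MG at 72 h.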"}, "KBM5 [1]": {"system": "KBM5", "experiment": "Potentiation of NLT-induced apoptotic cell death in human KBM5 cells expressing IM-resistant Bcr/Abl T315I mutant at 10 nM co-incubated with NLT for 48 hrs by Annexin V-staining based flow cytometry", "format": "functional", "method_in_brief": "(§2)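 KBM5-WT or KBM5-T315I CML cells treated 48 h with 10 nM nilotinib, with or without 10 nM test compound (each agent alone also run). Apoptosis measured by annexin V staining and flow cytometry, read as percentage of apoptotic cells. Triplicate experiments.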"}, "KBM5 [2]": {"system": "KBM5", "experiment": "Cytotoxicity against human KBM5 cells expressing IM-resistant Bcr/Abl T315I mutant assessed as reduction in cell viability incubated for 48 hrs by MTT assay", "format": "functional, cell-based", "conditions": "KBM5, 48 h"}, "[3]": {"experiment": "Cytotoxicity against IM resistant human LAMA84-r cells assessed as reduction in cell viability incubated for 48 hrs by MTT assay", "format": "functional, cell-based"}, "[4]": {"experiment": "Cytotoxicity against human SK-N-BE cells assessed as reduction in cell viability incubated for 48 hrs by MTT assay", "format": "functional, cell-based", "method_in_brief": "as §1"}, "MCF7": {"system": "MCF7", "experiment": "Cytotoxicity against human MCF7 cells assessed as reduction in cell growth incubated for 96 hrs by MTT assay", "format": "functional, cell-based", "conditions": "MCF7, 96 h", "method_in_brief": "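Growth inhibition of human breast carcinoma cells, reported as IC50; run in duplicate or triplicate.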"}, "T-24": {"system": "T-24", "experiment": "Cytotoxicity against human T24 cells assessed as reduction in cell viability incubated for 48 hrs by MTT assay", "format": "functional, cell-based", "conditions": "T-24, 48 h"}, "KBM5 [5]": {"system": "KBM5", "experiment": "Induction of apoptotic cell death in human KBM5 cells expressing IM-sensitive wild type Bcr/Abl at 10 nM incubated for 48 hrs by Annexin V-staining based flow cytometry", "format": "functional", "method_in_brief": "(§3)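 KBM5-WT and KBM5-T315I cells exposed 48 h to 10 nM test compound alone or combined with 10 nM nilotinib (nilotinib alone as comparator). Apoptotic cells quantified by annexin V staining and flow cytometry; triplicate.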"}, "KBM5 [6]": {"system": "KBM5", "experiment": "Cytotoxicity against human KBM5 cells expressing IM- sensitive wild type Bcr/Abl assessed as reduction in cell viability incubated for 48 hrs by MTT assay", "format": "functional, cell-based", "conditions": "KBM5, 48 h"}, "Tubulin": {"molecular_target": "Tubulin", "experiment": "Inhibition of tubulin polymerization (unknown origin) incubated for 15 mins followed by GTP addition and measured for 20 mins by spectrophotometry", "format": "protein-complex assay, Homo sapiens", "method_in_brief": "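Tubulin assembly assay with tubulin at 10 µM. IC50 for inhibition of polymerization; run in duplicate or triplicate.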"}, "T98G": {"system": "T98G", "experiment": "Cytotoxicity against human T98G cells assessed as reduction in cell viability incubated for 48 hrs by MTS assay", "format": "functional, cell-based", "method_in_brief": "as §1"}, "[7]": {"experiment": "Cytotoxicity against human SK-N-BE(2)C cells assessed as reduction in cell viability incubated for 48 hrs by MTT assay", "format": "functional, cell-based", "method_in_brief": "as §1"}, "KBM5 [8]": {"system": "KBM5", "experiment": "Potentiation of NLT-induced apoptotic cell death in human KBM5 cells expressing IM-sensitive wild type Bcr/Abl at 10 nM co-incubated with NLT for 48 hrs by Annexin V-staining based flow cytometry", "format": "functional", "method_in_brief": "as §2"}, "[9]": {"experiment": "Cytotoxicity against human LAMA84-s cells expressing IM-sensitive wild type Bcr/Abl assessed as reduction in cell viability incubated for 48 hrs by MTT assay", "format": "functional, cell-based"}, "KBM5 [10]": {"system": "KBM5", "experiment": "Induction of apoptotic cell death in human KBM5 cells expressing IM-resistant Bcr/Abl T315I mutant at 10 nM incubated for 48 hrs by Annexin V-staining based flow cytometry", "format": "functional", "method_in_brief": "as §3"}, "Tubulin (Homo sapiens)": {"molecular_target": "Tubulin (Homo sapiens) (UniProt P68371+Q9H4B7+P0DPH7+P68366+Q13509+Q71U36+P04350+Q3ZCM7+P07437+P68363+Q9BQE3+Q6PEY2+Q13885+Q9BVA1+Q9BUF5)", "experiment": "Inhibition of [3H]colchicine binding to tubulin (unknown origin) at 5 uM incubated for 10 mins by DEAE-cellulose filter method relative to control", "format": "protein-complex assay"}, "Homo sapiens": {"organism": "Homo sapiens", "experiment": "(§4) Cytotoxicity against human U343MG cells assessed as reduction in cell viability incubated for 72 hrs by MTS assay", "format": "functional, cell-based", "method_in_brief": "as §1"}, "[11]": {"experiment": "as §4", "format": "functional, cell-based", "conditions": "U-343MG", "method_in_brief": "as §1"}, "HT-29": {"system": "HT-29", "experiment": "Cytotoxicity against human HT-29 cells assessed as reduction in cell viability incubated for 48 hrs by MTT assay", "format": "functional, cell-based"}, "HCT-116": {"system": "HCT-116", "experiment": "Cytotoxicity against human HCT116 cells assessed as reduction in cell viability incubated for 48 hrs by MTT assay", "format": "functional, cell-based"}, "PBMC": {"system": "PBMC", "experiment": "Cytotoxicity against human PBMC assessed as cell viability by MTT assay", "format": "cell-based"}, "SW-620": {"system": "SW-620", "experiment": "Cytotoxicity against human SW620 cells assessed as reduction in cell viability incubated for 48 hrs by MTT assay", "format": "functional, cell-based"}, "SW480": {"system": "SW480", "experiment": "Cytotoxicity against human SW480 cells assessed as reduction in cell viability incubated for 48 hrs by MTT assay", "format": "functional, cell-based"}}, "note": "Activity calls are given as the source filed them. No cut-off for these calls is given here."}
{"smiles": "COc1cc(C(=O)c2cn(-c3ccc(N)cc3)cc2-c2ccc(N)cc2)cc(OC)c1OC", "values": [{"measurement": "IC50", "setting": "KU812 cell line", "value": 5, "unit": "nM"}, {"measurement": "Emax", "setting": "U-87 MG", "value": 31.8, "unit": "%"}, {"measurement": "IC50", "setting": "U-87 MG", "value": "47.6 to 48", "unit": "nM"}, {"measurement": "inhibition", "setting": "U-87 MG; U-87MG ATCC", "value": "Dose-dependent effect"}, {"measurement": "Activity", "setting": "KBM5 [1]", "value": "50 - 90%"}, {"measurement": "IC50", "setting": "KBM5 [2]", "value": 12, "unit": "nM"}, {"measurement": "IC50", "setting": "[3]", "value": 10, "unit": "nM"}, {"measurement": "IC50", "setting": "[4]", "value": 303, "unit": "nM"}, {"measurement": "IC50", "setting": "MCF7", "value": 15, "unit": "nM"}, {"measurement": "IC50", "setting": "T-24", "value": 58, "unit": "nM"}, {"measurement": "Activity", "setting": "KBM5 [5]", "value": "Active"}, {"measurement": "IC50", "setting": "KBM5 [6]", "value": 10, "unit": "nM"}, {"measurement": "IC50", "setting": "Tubulin", "value": 380, "unit": "nM"}, {"measurement": "Emax", "setting": "T98G", "value": 36.2, "unit": "%"}, {"measurement": "IC50", "setting": "T98G", "value": "24 to 24.3", "unit": "nM"}, {"measurement": "inhibition", "setting": "T98G", "value": "Dose-dependent effect"}, {"measurement": "IC50", "setting": "[7]", "value": 147, "unit": "nM"}, {"measurement": "Activity", "setting": "KBM5 [8]", "value": "50 - 90%"}, {"measurement": "IC50", "setting": "[9]", "value": 8, "unit": "nM"}, {"measurement": "Activity", "setting": "KBM5 [10]", "value": "Active"}, {"measurement": "inhibition", "setting": "Tubulin (Homo sapiens)", "value": 87, "unit": "%"}, {"measurement": "inhibition", "setting": "Homo sapiens", "value": "Dose-dependent effect"}, {"measurement": "Emax", "setting": "[11]", "value": 34, "unit": "%"}, {"measurement": "IC50", "setting": "[11]", "value": "21.5 to 22", "unit": "nM"}, {"measurement": "inhibition", "setting": "HT-29", "value": "Dose-dependent effect"}, {"measurement": "IC50", "setting": "HT-29; HT-29, 48 h", "value": 34, "unit": "nM"}, {"measurement": "inhibition", "setting": "HCT-116", "value": "Dose-dependent effect"}, {"measurement": "IC50", "setting": "HCT-116; HCT-116, 48 h", "value": 41, "unit": "nM"}, {"measurement": "Activity", "setting": "PBMC", "value": "Non-Toxic"}, {"measurement": "inhibition", "setting": "SW-620", "value": "Dose-dependent effect"}, {"measurement": "IC50", "setting": "SW-620; SW-620, 48 h", "value": 61, "unit": "nM"}, {"measurement": "inhibition", "setting": "SW480", "value": "Dose-dependent effect"}, {"measurement": "IC50", "setting": "SW480; SW480, 48 h", "value": 153, "unit": "nM"}]}
